Results from ChEMBL document CHEMBL1126550, “Nanomolar-affinity, non-peptide oxytocin receptor antagonists” (J Med Chem, 1993).
pIC50: −log10 of the molar value.

Experiments:
[1] = target: Vasopressin V2 receptor (Rattus norvegicus, UniProt Q00788); assay: Inhibition of radioligand [3H]-AVP binding to the vasopressin V2 receptor in rat kidney tissue
Method in brief: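 [3H]AVP (80–90 Ci/mmol) at 2 nM competed on crude membranes from male rat kidney medulla (V2 sites). Equilibrium 30 min at 30 °C in 100 mM Tris-HCl, 5 mM MgCl2, 0.1% BSA, 50 μM PMSF, 50 μg/mL bacitracin, pH 8.0. Nonspecific binding with 10 μM unlabeled AVP. Glass-fiber filtration. IC50 by linear regression of % inhibition vs log concentration, seven concentrations.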

[2] = target: Vasopressin V1 receptor (Rattus norvegicus, UniProt P48974+P30560); assay: Inhibition of radioligand [3H]AVP binding to the vasopressin V1 receptor in rat liver tissue
Method in brief: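 Crude membranes from male rat liver (V1 sites) competed with 1 nM [3H]AVP (80–90 Ci/mmol). Equilibrium 30 min, 30 °C, buffer 100 mM Tris-HCl, 5 mM MgCl2, 0.1% BSA, 50 μM PMSF, 50 μg/mL bacitracin, pH 8.0. 10 μM unlabeled AVP for nonspecific binding. Filtration through glass-fiber filters. IC50 from linear regression over seven concentrations.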

[3] = target: T1, Oxytocin receptor (Rattus norvegicus, UniProt P70536); assay: Inhibition of radioligand [3H]oxytocin binding at the oxytocin (OT) receptor in rat uterine tissue
T1 sequence (P70536 whole entry): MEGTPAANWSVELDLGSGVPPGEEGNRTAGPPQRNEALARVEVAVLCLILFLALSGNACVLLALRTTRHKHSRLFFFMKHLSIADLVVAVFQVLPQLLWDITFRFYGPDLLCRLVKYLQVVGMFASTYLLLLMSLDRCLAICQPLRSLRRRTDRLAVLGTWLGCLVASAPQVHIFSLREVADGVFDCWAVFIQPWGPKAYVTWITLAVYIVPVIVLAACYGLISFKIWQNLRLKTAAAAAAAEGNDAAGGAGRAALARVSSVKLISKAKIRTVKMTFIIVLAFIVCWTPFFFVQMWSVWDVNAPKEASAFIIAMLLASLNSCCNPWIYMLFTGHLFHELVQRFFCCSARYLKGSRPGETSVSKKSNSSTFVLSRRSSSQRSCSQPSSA
Method in brief: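 Uteri taken from rats given diethylstilbestrol dipropionate (0.3 mg/kg ip, 18–24 h before), crude membranes. 1 nM [3H]OT (30–60 Ci/mmol), equilibrium 60 min at 22 °C in 50 mM Tris-HCl, 5 mM MgCl2, 0.1% BSA, pH 7.4. Nonspecific binding with 1 mM unlabeled OT. Filtered on glass fiber. Initial single-concentration screen, then IC50 from seven concentrations by linear regression.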

Vasopressin V2 receptor, sequence (Q00788 whole entry): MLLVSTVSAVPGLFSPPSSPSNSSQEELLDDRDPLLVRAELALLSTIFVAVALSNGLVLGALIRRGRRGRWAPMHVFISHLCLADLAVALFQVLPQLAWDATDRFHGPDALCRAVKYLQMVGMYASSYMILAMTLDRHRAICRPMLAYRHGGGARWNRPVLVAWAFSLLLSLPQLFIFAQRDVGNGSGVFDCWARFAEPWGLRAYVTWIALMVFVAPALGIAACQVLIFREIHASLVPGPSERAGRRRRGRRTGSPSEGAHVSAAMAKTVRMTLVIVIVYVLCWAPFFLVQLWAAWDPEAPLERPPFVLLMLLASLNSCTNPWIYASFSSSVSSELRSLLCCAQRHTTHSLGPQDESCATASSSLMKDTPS

| SMILES | pIC50 [1] | IC50 [2] [nM] | pIC50 [3] |
| --- | --- | --- | --- |
| CC1(C)[C@@H]2CC[C@@]1(CS(=O)(=O)N1CCC3(CCc4ccccc43)CC1)[C@@H](NC(=O)CC(CC(N)=O)NC(=O)Cc1c[nH]cn1)C2 (stereo partly drawn) | 5.27 | 1300 | 7.30 |
| CC1(C)[C@@H]2CC[C@@]1(CS(=O)(=O)N1CCC3(CCc4ccccc43)CC1)[C@@H](N1C(=O)CCC1=O)C2 | 5.77 | 910 | 7.96 |
| CC(C)CC1NC(=O)N([C@H]2C[C@H]3CC[C@]2(CS(=O)(=O)N2CCC4(CCc5ccccc54)CC2)C3(C)C)C1=O (stereo partly drawn) | 5.38 | 1200 | 7.04 |
| CC(C)(C(=O)N[C@H]1C[C@H]2CC[C@]1(CS(=O)(=O)N1CCC3(CCc4ccccc43)CC1)C2(C)C)c1c[nH]cn1 | < 5.10 | 3000 | 6.82 |
| CC1(C)[C@@H]2CC[C@@]1(CS(=O)(=O)N1CCC3(CCc4ccccc43)CC1)[C@@H](NC(=O)Cn1ccnc1)C2 | 5.00 | 16000 | 6.92 |
| CC1(C)[C@@H]2CC[C@@]1(CS(=O)(=O)N1CCC3(CCc4ccccc43)CC1)[C@@H](NC(=O)Cc1ccncc1)C2 | 5.00 | > 1000 | 6.92 |
| CN(C)C(CCS(C)(=O)=O)C(=O)N[C@H]1C[C@H]2CC[C@]1(CS(=O)(=O)N1CCC3(CCc4ccccc43)CC1)C2(C)C (stereo partly drawn) | 5.89 | 530 | 8.31 |
| CC1(C)[C@@H]2CC[C@@]1(CS(=O)(=O)N1CCC3(CCc4ccccc43)CC1)[C@@H](NC(=O)N(CCC(=O)O)CCc1c[nH]cn1)C2 | 5.07 | 4000 | 7.64 |
| CC1(C)[C@@H]2CC[C@@]1(CS(=O)(=O)N1CCC3(CCc4ccccc43)CC1)[C@@H](NC(=O)CN1CC[C@H](N)C1=O)C2 | 5.08 | 2700 | 7.21 |
| CC1(C)[C@@H]2CC[C@@]1(CS(=O)(=O)N1CCC3(CCc4ccccc43)CC1)[C@@H](NC(=O)C(N)CCCO)C2 (stereo partly drawn) | 5.21 | 1700 | 7.10 |
| CC1(C)[C@@H]2CC[C@@]1(CS(=O)(=O)N1CCC3(CCc4ccccc43)CC1)[C@@](O)(CN1CCCC1=O)C2 | < 5.52 | 3000 | 6.82 |
| CC1(C)[C@@H]2CC[C@@]1(CS(=O)(=O)N1CCC3(CCc4ccccc43)CC1)[C@@H](N1C(=O)CN(CC(=O)Nc3ncc[nH]3)C1=O)C2 | 6.13 | 500 | 8.23 |
| CC(=O)NCC[C@@]1(O)C[C@H]2CC[C@]1(CS(=O)(=O)N1CCC3(C=Cc4ccccc43)CC1)C2(C)C | 4.52 | 2700 | 6.82 |
| CC1(C)[C@@H]2CC[C@@]1(CS(=O)(=O)N1CCC3(C=Cc4ccccc43)CC1)[C@@](O)(CC#N)C2 | < 5.00 | > 10000 | 6.11 |
| CC1(C)[C@@H]2CC[C@@]1(CS(=O)(=O)N1CCC3(CCc4ccccc43)CC1)[C@@H](N1CCC(N)C1=O)C2 (stereo partly drawn) | 5.26 | 1700 | 7.22 |
| CC1(C)[C@@H]2CC[C@@]1(CS(=O)(=O)N1CCC3(C=Cc4ccccc43)CC1)[C@@](O)(CNC(=O)Cc1ccccn1)C2 | 5.33 | 830 | 7.09 |
| CC1(C)[C@@H]2CC[C@@]1(CS(=O)(=O)N1CCC3(CCc4ccccc43)CC1)[C@@H](NC(=O)CCC1CCCNC1)C2 (stereo partly drawn) | 5.28 | 710 | 7.52 |
| CC1(C)[C@@H]2CC[C@@]1(CS(=O)(=O)N1CCC3(C=Cc4ccccc43)CC1)[C@@](O)(CNC(=O)c1ccccn1)C2 | 5.44 | 1100 | 6.74 |
| CNC1CCN([C@H]2C[C@H]3CC[C@]2(CS(=O)(=O)N2CCC4(CCc5ccccc54)CC2)C3(C)C)C1=O (stereo partly drawn) | 4.92 | 4700 | 6.68 |
| CC1(C)[C@@H]2CC[C@@]1(CS(=O)(=O)N1CCC3(CCc4ccccc43)CC1)[C@@H](NC(=O)CCN)C2 | 5.02 | 1000 | 6.85 |
| CC1(C)[C@@H]2CC[C@@]1(CS(=O)(=O)N1CCC3(C=Cc4ccccc43)CC1)[C@@](O)(CNC(=O)CC13CC4CC(CC(C4)C1)C3)C2 | < 5.52 | > 3000 | 6.32 |

| SMILES | pIC50 [1] | IC50 [2] [nM] | pIC50 [3] |
| --- | --- | --- | --- |
| CN1CC(=O)N([C@H]2C[C@H]3CC[C@]2(CS(=O)(=O)N2CCC4(CCc5ccccc54)CC2)C3(C)C)C1=O | 5.57 | 960 | 7.85 |
| CC(C)[C@@H](N)C(=O)N[C@H]1C[C@H]2CC[C@]1(CS(=O)(=O)N1CCC3(CCc4ccccc43)CC1)C2(C)C | < 5.52 | 3000 | 6.96 |
| C[S+]([O-])CCC(N)C(=O)N[C@H]1C[C@H]2CC[C@]1(CS(=O)(=O)N1CCC3(CCc4ccccc43)CC1)C2(C)C (stereo partly drawn) | 5.13 | 3600 | 7.27 |
| CC1(C)[C@@H]2CC[C@@]1(CS(=O)(=O)N1CCC3(CCc4ccccc43)CC1)[C@@H](NC(=O)[C@@H](N)CCS(C)(=O)=O)C2 | 5.62 | 890 | 7.92 |
| CC1(C)[C@@H]2CC[C@@]1(CS(=O)(=O)N1CCC3(CCc4ccccc43)CC1)[C@@H](N1C(=O)NC(CCS(C)(=O)=O)C1=O)C2 (stereo partly drawn) | 6.18 | 110 | 8.59 |
| CC1(C)[C@@H]2CC[C@@]1(CS(=O)(=O)N1CCC3(CCc4ccccc43)CC1)[C@H](NC(=O)Cc1ccccc1)C2 | 5.00 | > 1000 | 6.00 |
| CC1(C)[C@@H]2CC[C@@]1(CS(=O)(=O)N1CCC3(CCc4ccccc43)CC1)[C@@H](NC(=O)Cc1nnn[nH]1)C2 | < 5.52 | > 3000 | 6.66 |
| CC1(C)[C@@H]2CC[C@@]1(CS(=O)(=O)N1CCC3(CCc4ccccc43)CC1)[C@@H](NC(=O)Cc1cccnc1)C2 | 5.00 | > 1000 | 6.77 |
| CC1(C)[C@@H]2CC[C@@]1(CS(=O)(=O)N1CCC3(C=Cc4ccccc43)CC1)[C@@](O)(CNC(=O)c1cccnc1)C2 | 5.17 | 1500 | 7.00 |
| CC1(C)[C@@H]2CC[C@@]1(CS(=O)(=O)N1CCC3(C=Cc4ccccc43)CC1)[C@@](O)(CN1C(=O)CNC1=O)C2 | 5.13 | 2700 | 7.30 |
| CC1(C)[C@@H]2CC[C@@]1(CS(=O)(=O)N1CCC3(CCc4ccccc43)CC1)[C@@H](NC(=O)Cc1ccccn1)C2 | 5.19 | 3900 | 7.02 |
| CC1(C)[C@@H]2CC[C@@]1(CS(=O)(=O)N1CCC3(CCc4ccccc43)CC1)[C@@H](NC(=O)CCc1c[nH]cn1)C2 | 4.68 | 5800 | 7.03 |
| CC1(C)[C@@H]2CC[C@@]1(CS(=O)(=O)N1CCC3(CCc4ccccc43)CC1)[C@@H](NC(=O)C1CNC(=O)N1)C2 (stereo partly drawn) | < 5.52 | > 3000 | 7.04 |
| CC(=O)N[C@@H]1C[C@H]2CC[C@]1(CS(=O)(=O)N1CCC3(CCc4ccccc43)CC1)C2(C)C | < 5.00 | 10000 | 5.92 |
| CC1(C)[C@@H]2CC[C@@]1(CS(=O)(=O)N1CCC3(C=Cc4ccccc43)CC1)[C@@](O)(CN)C2 | < 5.00 | > 1000 | 5.89 |
| CC1(C)[C@@H]2CC[C@@]1(CS(=O)(=O)N1CCC3(C=Cc4ccccc43)CC1)C(=O)C2 | < 5.00 | > 10000 | 5.74 |
| CC1(C)[C@@H]2CC[C@@]1(CS(=O)(=O)N1CCC3(CCc4ccccc43)CC1)[C@@H](N1C(=O)CC(CC(=O)Nc3nn[nH]n3)C1=O)C2 (stereo partly drawn) | 5.62 | 770 | 7.89 |
| CC(=O)N[C@H]1C[C@H]2CC[C@]1(CS(=O)(=O)N1CCC3(CCc4ccccc43)CC1)C2(C)C | 4.59 | 7600 | 6.41 |
| CC1(C)[C@@H]2CC[C@@]1(CS(=O)(=O)N1CCC3(CCc4ccccc43)CC1)/C(=N\O)C2 | 4.89 | 3200 | 6.35 |
| CC1(C)[C@@H]2CC[C@@]1(CS(=O)(=O)N1CCC3(CCc4ccccc43)CC1)[C@@H](N1C(=O)NC(CC(=O)Nc3nn[nH]n3)C1=O)C2 (stereo partly drawn) | 5.17 | 3700 | 7.52 |
